How the values were obtained:
[1] = test system: Lipid bilayer; assay: Membrane disrupting activity in large unilamellar vesicles assessed as calcein AM dye leakage at 10 uM by fluorescence assay relative to control; assay type: physicochemical
Method in brief: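 Calcein-loaded POPC or POPC/cholesterol (9:1 mol ratio) LUVs, with excess dye removed by Sepharose 4B gel filtration in Tris-HCl pH 7.5 containing 1 mM EDTA and 150 mM NaCl. Lipid at 27 μM in PBS. Fluorescence (ex 490/em 517 nm) read before and after adding compound. Triton X-100 was then added to define 100% leakage.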

[2] = test system: Aspergillus niger; assay: Antifungal activity against Aspergillus niger NBRC 31032 after 2 days by paper disk method; assay type: functional
Method in brief: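 A. niger grown 2 days at 25 °C in glucose/peptone broth, spread on agar of the same medium (1.5% agar). Samples in MeOH spotted on 8 mm paper disks, up to 60 μg/disk; after 2 days at 25 °C the inhibition zone was measured and minimum effective concentration recorded.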

[3] = test system: Erythrocyte; assay: Hemolytic activity in human erythrocytes after 18 hrs by colorimetric method; assay type: ADME, cell-based
Method in brief: (§1)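 Human RBCs washed in PBS (pH 7.4) by centrifugation and diluted to a 1% suspension (~1.7 × 10^7 cells/mL). 190 μL suspension mixed with 10 μL sample (up to 80 μM) or PBS; water-lysed RBCs served as 100%. Incubated at 37 °C for 18 h, centrifuged, supernatant absorbance read at 450 nm. % hemolysis and EC50 taken from dose-response curves.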

[4] = test system: Lipid bilayer; assay: Membrane disrupting activity in POPC large unilamellar vesicles assessed as calcein AM dye leakage at 80 uM by fluorescence assay relative to control; assay type: physicochemical
Method in brief: (§2)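 Calcein-loaded LUVs of POPC or POPC/Chol (9:1 mol) freed of external dye on Sepharose 4B in Tris-HCl pH 7.5, EDTA, NaCl. Vesicles diluted in PBS to 27 μM lipid and fluorescence read (ex 490/em 517 nm). Sample added and fluorescence re-read, then Triton X-100 added to give 100% leakage.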

[5] = test system: Lipid bilayer; assay: Membrane disrupting activity in POPC/cholesterol large unilamellar vesicles assessed as calcein AM dye leakage at 80 uM by fluorescence assay relative to control; assay type: physicochemical; method in brief: as §2
[6] = test system: Lipid bilayer; assay: Membrane disrupting activity in POPC/cholesterol large unilamellar vesicles assessed as calcein AM dye leakage at 20 uM by fluorescence assay relative to control; assay type: physicochemical; method in brief: as §2
[7] = test system: Lipid bilayer; assay: Membrane disrupting activity in POPC large unilamellar vesicles assessed as calcein AM dye leakage at 20 uM by fluorescence assay relative to control; assay type: physicochemical; method in brief: as §2
[8] = Hemolytic activity in human erythrocytes at 20 uM after 18 hrs by colorimetric method; assay type: ADME, cell-based, Erythrocyte; details: read-out: Activity; method in brief: as §1

Row | Activity [4] | Activity [5] | Activity [6] | Activity [7] | SMILES | Activity [1] | MEC [2] | EC50 [3] | hemolysis at 18 h, 20 µM [8]
1 |  |  |  |  | C=C/C=C/CC/C=C/C=C/C=C/CC/C=C/[C@H](O)[C@H](O)[C@@H]1O[C@@H]([C@H](O)[C@H](O)C(=C)CC[C@@H](O)[C@H]2C[C@@H](O)[C@@H](O)[C@H]([C@@H](O)[C@H](O)/C=C(\C)CC[C@H](O)C[C@H](O)[C@H](O)[C@@H](C)C[C@H](O)[C@@H](O)CCCCC[C@@H](O)CCC[C@@H](O)/C=C/C[C@@H](O)/C=C/C[C@@H](O)CO)O2)C[C@@H](O)[C@H]1O | 100% |  |  | 
2 | 20% | 20% | < 50% | < 50% | C=CCC/C=C/C=C/C=C/CC/C=C/C(O)C(O)[C@@H]1O[C@@H](C(O)C(O)C(=C)CCC(O)[C@H]2C[C@@H](O)[C@@H](O)[C@H](C(O)C(O)/C=C(\C)CCC(O)CC(O)C(O)C(C)CC(O)CC(C)/C=C(\C)CC(O)CC(C)CCC(O)CC(O)C(O)C(C)CC(O)CC(O)C(O)C(C)C(O)CCCC(O)CCCC(O)CCCC(O)/C=C/CC(O)/C=C/CO)O2)C[C@@H](O)[C@H]1O (stereo not given in full) |  | >15 µg | > 10000 nM | 
3 |  |  |  |  | C=CCC/C=C/C=C/C=C/CC/C=C/C(O)C(O)C1OC(C(O)C(O)C(=C)CCC(O)C2CC(O)C(O)C(C(O)C(O)/C=C(\C)CCC(O)CC(O)C(O)C(C)CC(O)CC(C)/C=C(\C)CC(O)CC(C)CC(O)C3CC(O)C(O)C(CC(O)CC(O)CO)O3)O2)CC(O)C1O (stereo not given) |  | 6 µg | 1700 nM | 
4 |  |  |  |  | C=CCC/C=C/C=C/C=C/CC/C=C/C(O)C(O)C1OC(C(O)C(O)C(=C)CCC(O)C2CC(O)C(O)C(C(O)C(O)/C=C(\C)CCC(O)CC(O)C(O)C(C)CC(O)C(O)CCCC(O)CCCC(O)CCCC(O)/C=C/CC(O)/C=C/CC(O)CO)O2)CC(O)C1O (stereo not given) |  | 6 µg | 2900 nM | 
5 | 20% | 20% | < 50% | < 50% | C=CCC/C=C/C=C/C=C/CC/C=C/C(O)C(O)[C@@H]1O[C@@H](C(O)C(O)C(=C)CCC(O)[C@H]2C[C@@H](O)[C@@H](O)[C@H](C(O)C(O)/C=C(\C)CCC(O)CC(O)C(O)C(C)CC(O)CC(C)/C=C(\C)CC(O)CC(C)CCC(O)CC(O)C(O)C(C)C(O)CCCC(O)CCCC(O)CCCC(O)/C=C/CC(O)/C=C/CO)O2)C[C@@H](O)[C@H]1O (stereo not given in full) |  | >15 µg | 1000 to 3000 nM | < 100%
6 |  |  |  |  | C=CCC/C=C/C=C/C=C/CC/C=C/C(O)C(O)C1OC(C(O)C(O)C(=C)CCC(O)C2CC(O)C(O)C(C(O)C(O)/C=C(\C)CCC(O)CC(O)C(O)C(C)CC(O)C(O)CC(C)CC/C=C/CC(O)CO)O2)CC(O)C1O (stereo not given) |  | 8 µg | 1200 nM | 

Source: ChEMBL document CHEMBL4130546, “Structures of the Largest Amphidinol Homologues from the Dinoflagellate Amphidinium carterae and Structure-Activity Relationships” (J Nat Prod, 2017)
